≈ marks a conversion by molar mass, not a printed value.
Key:
[1] = Cytotoxicity against human THP1 cells upto 50 uM treated 3 times per week for 14 days by MTT assay; format: cell-based; settings: thp-1, 336 h
[2] = test system: Staphylococcus aureus; assay: Bactericidal activity against methicillin-resistant Staphylococcus aureus isolate 1a assessed as reduction in colony counts at 32 ug/ml after 12 hrs by pour plate method (reference value: 10.12 +/- 0.428 log10CFU/ml); format: functional
[3] = test system: Staphylococcus aureus; assay: Antimicrobial activity against methicillin-resistant Staphylococcus aureus isolate 1a after 24 hrs by agar plate dilution method; format: functional
Procedure, shortened: (§1)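 Clinical MRSA isolates from axilla/nasal swabs, identified by mannitol salt agar, Gram stain and coagulase test. Agar plate dilution with compound series 0.03–128 µg/mL. Inoculum suspended in water to McFarland 0.5. Incubation 24 h at 37 °C. MIC read as the lowest level without white growth spots. Dilution series quality-controlled with S. aureus NCTC 6571.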

[4] = test system: Staphylococcus aureus; assay: Antimicrobial activity against methicillin-resistant Staphylococcus aureus isolate 14a after 24 hrs by agar plate dilution method; format: functional; procedure, shortened: as §1
[5] = test system: Staphylococcus aureus; assay: Antimicrobial activity against methicillin-resistant Staphylococcus aureus isolate 20a after 24 hrs by agar plate dilution method; format: functional; procedure, shortened: as §1
[6] = test system: Staphylococcus aureus; assay: Antimicrobial activity against methicillin-resistant Staphylococcus aureus isolate 11a after 24 hrs by agar plate dilution method; format: functional; procedure, shortened: as §1
[7] = test system: Staphylococcus aureus; assay: Antimicrobial activity against methicillin-resistant Staphylococcus aureus isolate 7a after 24 hrs by agar plate dilution method; format: functional
Procedure, shortened: (§2)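 Clinical MRSA isolates, from axilla/nasal swabs and identified by mannitol salt agar, Gram stain and coagulase test. […] Inoculum adjusted to McFarland 0.5 in water. Plates incubated 24 h at 37 °C and scored for growth spots. Dilution series quality-controlled with S. aureus NCTC 6571. Combination lines used a 1:1 mixture with oxacillin.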

[8] = test system: Staphylococcus aureus; assay: Antimicrobial activity against methicillin-resistant Staphylococcus aureus isolate 2a after 24 hrs by agar plate dilution method; format: functional; procedure, shortened: as §1
[9] = test system: Staphylococcus aureus; assay: Antimicrobial activity against methicillin-resistant Staphylococcus aureus isolate 3a after 24 hrs by agar plate dilution method; format: functional; procedure, shortened: as §1
[10] = test system: Staphylococcus aureus; assay: Antimicrobial activity against methicillin-resistant Staphylococcus aureus isolate 13a after 24 hrs by agar plate dilution method; format: functional; procedure, shortened: as §1
[11] = test system: Staphylococcus aureus; assay: Antimicrobial activity against methicillin-resistant Staphylococcus aureus isolate 6a after 24 hrs by agar plate dilution method; format: functional; procedure, shortened: as §2
[12] = test system: Staphylococcus aureus; assay: Antimicrobial activity against methicillin-resistant Staphylococcus aureus isolate 12a after 24 hrs by agar plate dilution method; format: functional; procedure, shortened: as §1
[13] = test system: Staphylococcus aureus; assay: Antimicrobial activity against methicillin-resistant Staphylococcus aureus isolate 8a after 24 hrs by agar plate dilution method; format: functional; procedure, shortened: as §2
[14] = test system: Staphylococcus aureus; assay: Bactericidal activity against methicillin-resistant Staphylococcus aureus isolate 1a assessed as reduction in colony counts at 32 ug/ml after 24 hrs by pour plate method (reference value: 12.64 +/- 0.224 log10CFU/ml); format: functional
[15] = test system: Staphylococcus aureus; assay: Antimicrobial activity against methicillin-resistant Staphylococcus aureus isolate 29a after 24 hrs by agar plate dilution method; format: functional; procedure, shortened: as §1
[16] = test system: Staphylococcus aureus; assay: Bactericidal activity against methicillin-resistant Staphylococcus aureus isolate 1a assessed as reduction in colony counts at 32 ug/ml after 4 hrs by pour plate method (reference value: 6.14 +/- 0.456 log10CFU/ml); format: functional
[17] = test system: Staphylococcus aureus; assay: Antimicrobial activity against methicillin-resistant Staphylococcus aureus isolate 24a after 24 hrs by agar plate dilution method; format: functional; procedure, shortened: as §1
[18] = test system: Staphylococcus aureus; assay: Antimicrobial activity against methicillin-resistant Staphylococcus aureus isolate 23a after 24 hrs by agar plate dilution method; format: functional; procedure, shortened: as §1
[19] = test system: Staphylococcus aureus; assay: Antimicrobial activity against methicillin-resistant Staphylococcus aureus isolate 5a after 24 hrs by agar plate dilution method; format: functional; procedure, shortened: as §2
[20] = test system: Staphylococcus aureus; assay: Antimicrobial activity against methicillin-resistant Staphylococcus aureus isolate 28a after 24 hrs by agar plate dilution method; format: functional; procedure, shortened: as §1
[21] = test system: Staphylococcus aureus; assay: Antimicrobial activity against methicillin-resistant Staphylococcus aureus isolate 10a after 24 hrs by agar plate dilution method; format: functional; procedure, shortened: as §1
[22] = test system: Staphylococcus aureus; assay: Antimicrobial activity against methicillin-resistant Staphylococcus aureus isolate 18a after 24 hrs by agar plate dilution method; format: functional; procedure, shortened: as §1
[23] = test system: Staphylococcus aureus; assay: Antimicrobial activity against methicillin-resistant Staphylococcus aureus isolate 16a after 24 hrs by agar plate dilution method; format: functional; procedure, shortened: as §1
[24] = test system: Staphylococcus aureus; assay: Antimicrobial activity against methicillin-resistant Staphylococcus aureus isolate 21a after 24 hrs by agar plate dilution method; format: functional; procedure, shortened: as §1
[25] = test system: Staphylococcus aureus; assay: Antimicrobial activity against methicillin-resistant Staphylococcus aureus isolate 27a after 24 hrs by agar plate dilution method; format: functional; procedure, shortened: as §1
[26] = test system: Staphylococcus aureus; assay: Antimicrobial activity against methicillin-resistant Staphylococcus aureus isolate 9a after 24 hrs by agar plate dilution method; format: functional; procedure, shortened: as §2
[27] = test system: Staphylococcus aureus; assay: Antimicrobial activity against methicillin-resistant Staphylococcus aureus isolate 15a after 24 hrs by agar plate dilution method; format: functional; procedure, shortened: as §1
[28] = test system: Staphylococcus aureus; assay: Bactericidal activity against methicillin-resistant Staphylococcus aureus isolate 1a assessed as reduction in colony counts at 32 ug/ml after 8 hrs by pour plate method (reference value: 8.30 +/- 0.442 log10CFU/ml); format: functional
[29] = test system: Staphylococcus aureus; assay: Bactericidal activity against methicillin-resistant Staphylococcus aureus isolate 1a assessed as reduction in colony counts at 32 ug/ml after 20 hrs by pour plate method (reference value: 12.73 +/- 0.223 log10CFU/ml); format: functional
[30] = test system: Staphylococcus aureus; assay: Antimicrobial activity against methicillin-resistant Staphylococcus aureus isolate 4a after 24 hrs by agar plate dilution method; format: functional; procedure, shortened: as §1
[31] = test system: Staphylococcus aureus; assay: Antimicrobial activity against methicillin-resistant Staphylococcus aureus isolate 22a after 24 hrs by agar plate dilution method; format: functional; procedure, shortened: as §1
[32] = test system: Staphylococcus aureus; assay: Antimicrobial activity against methicillin-resistant Staphylococcus aureus isolate 25a after 24 hrs by agar plate dilution method; format: functional; procedure, shortened: as §1
[33] = test system: Staphylococcus aureus; assay: Antimicrobial activity against methicillin-resistant Staphylococcus aureus isolate 26a after 24 hrs by agar plate dilution method; format: functional; procedure, shortened: as §1
[34] = test system: Staphylococcus aureus; assay: Antimicrobial activity against methicillin-resistant Staphylococcus aureus isolate 19a after 24 hrs by agar plate dilution method; format: functional; procedure, shortened: as §1
[35] = test system: Staphylococcus aureus; assay: Bactericidal activity against methicillin-resistant Staphylococcus aureus isolate 1a assessed as reduction in colony counts at 32 ug/ml after 16 hrs by pour plate method (reference value: 12.50 +/- 0.291 log10CFU/ml); format: functional
[36] = test system: Staphylococcus aureus; assay: Antimicrobial activity against methicillin-resistant Staphylococcus aureus isolate 17a after 24 hrs by agar plate dilution method; format: functional; procedure, shortened: as §1
[37] = test system: Staphylococcus aureus; assay: Antimicrobial activity against methicillin-resistant Staphylococcus aureus isolate 30a after 24 hrs by agar plate dilution method; format: functional; procedure, shortened: as §1

Cc1ncc([N+](=O)[O-])n1CCn1cc(CNc2ccccn2)nn1
Activity [1]: Non-toxic

Cc1ncc([N+](=O)[O-])n1CCn1cc(COc2c(C(C)(C)C)cc(C(C)(C)C)cc2C(C)(C)C)nn1
Activity [1]: Non-toxic

Cc1ncc([N+](=O)[O-])n1CCn1cc(CNc2cc(Cl)c(Cl)cc2Cl)nn1
Activity [1]: Non-toxic

Cc1ncc([N+](=O)[O-])n1CCn1cc(CNc2cccc(Cl)c2)nn1
Activity [1]: Non-toxic

Cc1cccc(OCc2cn(CCn3c([N+](=O)[O-])cnc3C)nn2)c1C
Activity [1]: Non-toxic

Cc1ncc([N+](=O)[O-])n1CCn1cc(CNc2ccccc2)nn1
Activity [1]: Non-toxic

COc1cc(NCc2cn(CCn3c([N+](=O)[O-])cnc3C)nn2)cc(OC)c1
Activity [1]: Non-toxic

Cc1ncc([N+](=O)[O-])n1CCn1cc(CNc2ccc(Br)cc2)nn1
Activity [1]: Non-toxic

Cc1ncc([N+](=O)[O-])n1CCn1cc(CNCCc2ccccc2)nn1
Activity [1]: Non-toxic

Cc1ncc([N+](=O)[O-])n1CCn1cc(COc2ccc(Cl)cc2Cl)nn1
Activity [1]: Non-toxic

Cc1ncc([N+](=O)[O-])n1CCn1cc(-c2ccccc2)nn1
Activity [1]: Non-toxic

Cc1ccccc1OCc1cn(CCn2c([N+](=O)[O-])cnc2C)nn1
Activity [1]: Non-toxic

Cc1ccccc1NCc1cn(CCn2c([N+](=O)[O-])cnc2C)nn1
Activity [1]: Non-toxic

Cc1ncc([N+](=O)[O-])n1CCn1cc(CNc2ccc(F)cc2)nn1
Activity [1]: Non-toxic

Cc1ncc([N+](=O)[O-])n1CCn1cc(CNc2ccccc2Cl)nn1
Activity [1]: Non-toxic

Cc1ncc([N+](=O)[O-])n1CCn1cc(CBr)nn1
Activity [1]: Non-toxic

Cc1ncc([N+](=O)[O-])n1CCn1cc(COc2ccccc2C=O)nn1
Activity [1]: Non-toxic

Cc1ncc([N+](=O)[O-])n1CCn1cc(CNc2ccccc2F)nn1
Activity [1]: Non-toxic

Cc1ncc([N+](=O)[O-])n1CCn1cc(COc2cccc3ccccc23)nn1
Activity [1]: Non-toxic

Cc1ncc([N+](=O)[O-])n1CCn1cc(COC2CCCCO2)nn1 (stereo unspecified)
Activity [1]: Non-toxic

Cc1ncc([N+](=O)[O-])n1CCn1cc(C2(O)CCCCC2)nn1
Activity [1]: Non-toxic

Cc1onc(-c2ccccc2)c1C(=O)N[C@@H]1C(=O)N2[C@@H]1SC(C)(C)[C@@H]2C(=O)O [OXACILLIN]
Activity [2]: 8.35 log10CFU/ml
MIC [3]: > 128 µg/mL
MIC [4]: > 128 µg/mL
MIC [5]: > 128 µg/mL
MIC [6]: > 128 µg/mL
MIC [7]: > 128 µg/mL
MIC [8]: > 128 µg/mL
MIC [9]: > 128 µg/mL
MIC [10]: > 128 µg/mL
MIC [11]: > 128 µg/mL
MIC [12]: > 128 µg/mL
MIC [13]: > 128 µg/mL
Activity [14]: 12.34 log10CFU/ml
MIC [15]: 32 µg/mL (≈ 79.7 µM)
Activity [16]: 6.05 log10CFU/ml
MIC [17]: 16 µg/mL (≈ 39.9 µM)
MIC [18]: 64 µg/mL (≈ 159 µM)
MIC [19]: > 128 µg/mL
MIC [20]: 128 µg/mL (≈ 319 µM)
MIC [21]: > 128 µg/mL
MIC [22]: > 128 µg/mL
MIC [23]: > 128 µg/mL
MIC [24]: 64 µg/mL (≈ 159 µM)
MIC [25]: 32 µg/mL (≈ 79.7 µM)
MIC [26]: > 128 µg/mL
MIC [27]: > 128 µg/mL
Activity [28]: 7.62 log10CFU/ml
Activity [29]: 11.95 log10CFU/ml
MIC [30]: > 128 µg/mL
MIC [31]: 32 µg/mL (≈ 79.7 µM)
MIC [32]: 64 µg/mL (≈ 159 µM)
MIC [33]: 32 µg/mL (≈ 79.7 µM)
MIC [34]: > 128 µg/mL
Activity [35]: 11.2 log10CFU/ml
MIC [36]: > 128 µg/mL
MIC [37]: 64 µg/mL (≈ 159 µM)

Cc1ncc([N+](=O)[O-])n1CCO [METRONIDAZOLE]
Activity [2]: 8.01 log10CFU/ml
Activity [14]: 8.3 log10CFU/ml
Activity [16]: 5.91 log10CFU/ml
Activity [28]: 6.45 log10CFU/ml
Activity [29]: 8.14 log10CFU/ml
Activity [35]: 8.25 log10CFU/ml

Cc1ncc([N+](=O)[O-])n1CCn1cc(CNc2cccc(Cl)c2Cl)nn1
Activity [1]: Non-toxic

CCC(=O)OCc1cn(CCn2c([N+](=O)[O-])cnc2C)nn1
Activity [1]: Non-toxic

Cc1ncc([N+](=O)[O-])n1CCn1cc(COc2ccc(C(C)(C)C)cc2)nn1
Activity [1]: Non-toxic

Cc1ncc([N+](=O)[O-])n1CCn1cc(COc2ccccc2Cl)nn1
Activity [1]: Non-toxic

CCCc1cn(CCn2c([N+](=O)[O-])cnc2C)nn1
Activity [1]: Non-toxic

Cc1ncc([N+](=O)[O-])n1CCn1cc([Si](C)(C)C)nn1
Activity [1]: Non-toxic

Cc1ncc([N+](=O)[O-])n1CCn1cc(COc2ccc([N+](=O)[O-])cc2)nn1
Activity [1]: Non-toxic

Cc1ncc([N+](=O)[O-])n1CCn1cc(COc2ccc(C(C)C)cc2)nn1
Activity [1]: Non-toxic

Cc1ncc([N+](=O)[O-])n1CCn1cc(COc2ccccc2)nn1
Activity [1]: Non-toxic

Cc1ncc([N+](=O)[O-])n1CCn1cc(COCc2ccccc2)nn1
Activity [1]: Non-toxic

Cc1ccc(OCc2cn(CCn3c([N+](=O)[O-])cnc3C)nn2)cc1
Activity [1]: Non-toxic

Cc1ncc([N+](=O)[O-])n1CCn1cc(CNc2cccc(F)c2)nn1
Activity [1]: Non-toxic

Cc1ncc([N+](=O)[O-])n1CCn1cc(COc2ccc(C=O)cc2)nn1
Activity [1]: Non-toxic
